Structures are written as SMILES.

Series [1] in a line: Human liver microsomal incubations. Format: in vitro ADME. The method in brief:
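Test compound at 1 µM incubated with human liver microsomes (1 mg/mL) plus NADPH; samples taken at 0, 10, 30 and 60 min; parent compound remaining measured.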

The nature of series [2]: In vivo pharmacokinetic parameters. The conditions noted are these: parent 8b in rat after oral administration of the 8b salt, 20 mg/kg. The method in brief: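 Rats dosed orally at 20 mg/kg with the test form; parent compound measured in plasma. Parameters derived: Cmax, Tmax, half-life, volume of distribution, AUC0-t and calculated total clearance (ClT).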
Series [3] concerns 3D7 strain of P. falciparum. The series is described as follows: In vitro antimalarial activity versus 3D7 Plasmodium falciparum. The conditions noted are these: 3D7, read-out: IC50 (nM) 3D7 ± SD, 3D7 strain of P. falciparum. Format: cell-based.

Broadly, the CLint scaled is the capacity of the preparation to metabolise the compound, expressed as a volume cleared per time. Read a low CLint scaled as slow turnover. Consider `Cc1c(-c2ccc(-c3ccc(OC(F)(F)F)cc3)nc2)[nH]c2ccccc2c1=O` [8b], for which, in series [1] (1 μM, human liver microsomes 1 mg/mL, NADPH, 60 min), the “parent compound present after 60 min incubation” value is listed as “Greater than 60%”. The same compound showed a CLint scaled at 1 µM in series [1] (human, liver microsomes) of 1.78 mL/min/kg. Moreover, the ClT in series [2] is 4.605 mL/min/kg.
Broadly, the IC50 is the concentration needed to halve the response being measured. `O=c1c(CO)c(-c2ccc(-c3ccc(OC(F)(F)F)cc3)nc2)[nH]c2ccccc12` [compound 22]: in series [3], the half-inhibitory concentration (IC50) stood at 987 nM.
The same measure, in the same setting: to `CCOC(=O)c1c(-c2ccc(-c3ccc(OC(F)(F)F)cc3)nc2)[nH]c2ccccc2c1=O` [compound 21] belongs 103 nM.

For the origin of these results see article PMC3351724 (Journal of Medicinal Chemistry, 2012).
